{"source": "ChEMBL document CHEMBL1156480", "about": "“Insensitivity to Abeta42-lowering nonsteroidal anti-inflammatory drugs and gamma-secretase inhibitors is common among aggressive presenilin-1 mutations” (J Biol Chem, 2007)", "key": {"[1]": {"target": "Presenilin-1 (Homo sapiens) (UniProt P49768)", "assay": "Reduction of human wild type PS1-induced amyloid beta-40 level in CHO cells overexpressing human APP751 at 0.1 nM after 24 hrs by liquid phase electrochemiluminescence assay relative to control", "format": "cell-based", "set-up": "scale not given: the % may be the effect or the level left"}, "[2]": {"test_system": "Mus musculus", "assay": "Reduction of amyloid beta-42 level in Tg2576 mouse brain at 10 mg/kg, po after 3 hrs by ELISA relative to control", "format": "functional", "set-up": "scale not given: the % may be the effect or the level left", "procedure,_shortened": "(§1)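 Mice given one oral 10 mg/kg dose in 0.5% tylose, or vehicle alone; the lines cover 5-month-old Tg2576 (Swedish APP) mice and 2-month-old APPPS1 (Swedish APP + human PS1-L166P, Thy-1 promoter) mice. Killed 3 h post-dose. Brain homogenized in Tris buffer with 0.2% Triton X-100 and spun 1 h at 200,000 x g. Soluble supernatant Abeta40 (6E10 capture) and Abeta42 measured by sandwich ELISA. n = 4–6, paired t-test.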"}, "[3]": {"test_system": "Mus musculus", "assay": "Reduction of amyloid beta-40 level in Tg2576 mouse brain at 10 mg/kg, po after 3 hrs by ELISA relative to control", "format": "functional", "set-up": "scale not given: the % may be the effect or the level left", "procedure,_shortened": "as §1"}, "[4]": {"assay": "Reduction of human PS1 delta exon9 mutant-induced amyloid beta-42 level in CHO cells overexpressing human APP751after 24 hrs by liquid phase electrochemiluminescence assay relative to control", "format": "cell-based"}, "[5]": {"test_system": "Presenilin-1 (Homo sapiens), P49768 [L166P]", "assay": "Reduction of human PS1 L166P mutant-induced amyloid beta42 level in CHO cells overexpressing human APP751 at 0.2 nM after 24 hrs by liquid phase electrochemiluminescence assay relative to control", "format": "cell-based", "set-up": "scale not given: the % may be the effect or the level left", "procedure,_shortened": "(§2)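 APP751 CHO cells stably expressing PS1-ΔExon9, PS1-L166P or PS1-WT, cultured in parallel in serum-containing medium. Treated 24 h with increasing γ-secretase inhibitor concentrations or DMSO. Conditioned-media Abeta40/Abeta42 quantified by LPECL against synthetic peptide standards (16–2000 pg/ml). Duplicates normalized to DMSO. n = 3, one-way ANOVA with Dunnett's test versus PS1-WT.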"}, "[6]": {"test_system": "CHO", "assay": "Reduction of human PS1 delta exon9 mutant-induced amyloid beta42 level in CHO cells overexpressing human APP751 at 0.1 nM after 24 hrs by liquid phase electrochemiluminescence assay relative to control", "format": "cell-based", "set-up": "scale not given: the % may be the effect or the level left"}, "[7]": {"test_system": "CHO", "assay": "Reduction of human PS1 delta exon9 mutant-induced amyloid beta42 level in CHO cells overexpressing human APP751 at 0.2 nM after 24 hrs by liquid phase electrochemiluminescence assay relative to control", "format": "cell-based", "set-up": "scale not given: the % may be the effect or the level left"}, "[8]": {"target": "Presenilin-1 (Homo sapiens) (UniProt P49768)", "assay": "Reduction of human wild type PS1-induced amyloid beta40 level in CHO cells overexpressing human APP751 at 0.5 nM after 24 hrs by liquid phase electrochemiluminescence assay relative to control", "format": "cell-based", "set-up": "scale not given: the % may be the effect or the level left"}, "[9]": {"test_system": "Presenilin-1 (Homo sapiens), P49768 [L166P]", "assay": "Reduction of human PS1 L166P mutant-induced amyloid beta-40 level in CHO cells overexpressing human APP751 at 0.1 nM after 24 hrs by liquid phase electrochemiluminescence assay relative to control", "format": "cell-based", "set-up": "scale not given: the % may be the effect or the level left", "procedure,_shortened": "as §2"}, "[10]": {"test_system": "Mus musculus", "assay": "Reduction of amyloid beta40 level in Tg2576 mouse brain at 10 mg/kg, po after 3 hrs by ELISA", "format": "functional", "procedure,_shortened": "as §1"}, "[11]": {"test_system": "Mus musculus", "assay": "Reduction of amyloid beta-40 level in Swedish APP and human PS1-L166P APPPS1 transgenic mouse brain at 10 mg/kg, po after 3 hrs by ELISA relative to control", "format": "functional", "set-up": "scale not given: the % may be the effect or the level left", "procedure,_shortened": "as §1"}, "[12]": {"test_system": "Presenilin-1 (Homo sapiens), P49768 [L166P]", "assay": "Reduction of human PS1 L166P mutant-induced amyloid beta40 level in CHO cells overexpressing human APP751 at 0.5 nM after 24 hrs by liquid phase electrochemiluminescence assay relative to control", "format": "cell-based", "set-up": "scale not given: the % may be the effect or the level left", "procedure,_shortened": "as §2"}, "[13]": {"test_system": "Mus musculus", "assay": "Reduction of amyloid beta-42 level in Tg2576 mouse brain at 10 mg/kg, po after 3 hrs by ELISA", "format": "functional", "procedure,_shortened": "as §1"}, "[14]": {"test_system": "CHO", "assay": "Reduction of human PS1 delta exon9 mutant-induced amyloid beta42 level in CHO cells overexpressing human APP751 at 0.5 nM after 24 hrs by liquid phase electrochemiluminescence assay relative to control", "format": "cell-based", "set-up": "scale not given: the % may be the effect or the level left"}, "[15]": {"target": "Presenilin-1 (Homo sapiens) (UniProt P49768)", "assay": "Reduction of human wild type PS1-induced amyloid beta42 level in CHO cells overexpressing human APP751 at 0.2 nM after 24 hrs by liquid phase electrochemiluminescence assay relative to control", "format": "cell-based", "set-up": "scale not given: the % may be the effect or the level left"}, "[16]": {"test_system": "CHO", "assay": "Reduction of human PS1 delta exon9 mutant-induced amyloid beta-40 level in CHO cells overexpressing human APP751 at 0.2 nM after 24 hrs by liquid phase electrochemiluminescence assay relative to control", "format": "cell-based", "set-up": "scale not given: the % may be the effect or the level left", "procedure,_shortened": "as §2"}, "[17]": {"test_system": "Presenilin-1 (Homo sapiens), P49768 [L166P]", "assay": "Reduction of human PS1 L166P mutant-induced amyloid beta42 level in CHO cells overexpressing human APP751 at 0.1 nM after 24 hrs by liquid phase electrochemiluminescence assay relative to control", "format": "cell-based", "set-up": "scale not given: the % may be the effect or the level left", "procedure,_shortened": "as §2"}, "[18]": {"assay": "Reduction of human PS1 delta exon9 mutant-induced amyloid beta-40 level in CHO cells overexpressing human APP751after 24 hrs by liquid phase electrochemiluminescence assay relative to control", "format": "cell-based"}, "[19]": {"target": "Presenilin-1 (Homo sapiens) (UniProt P49768)", "assay": "Reduction of human wild type PS1-induced amyloid beta-42 level in CHO cells overexpressing human APP751 at 0.5 nM after 24 hrs by liquid phase electrochemiluminescence assay relative to control", "format": "cell-based", "set-up": "scale not given: the % may be the effect or the level left"}, "[20]": {"test_system": "Presenilin-1 (Homo sapiens), P49768 [L166P]", "assay": "Reduction of human PS1 L166P mutant-induced amyloid beta40 level in CHO cells overexpressing human APP751 at 0.2 nM after 24 hrs by liquid phase electrochemiluminescence assay relative to control", "format": "cell-based", "set-up": "scale not given: the % may be the effect or the level left", "procedure,_shortened": "as §2"}, "[21]": {"target": "Presenilin-1 (Homo sapiens) (UniProt P49768)", "assay": "Reduction of human wild type PS1-induced amyloid beta42 level in CHO cells overexpressing human APP751 at 0.1 nM after 24 hrs by liquid phase electrochemiluminescence assay relative to control", "format": "cell-based", "set-up": "scale not given: the % may be the effect or the level left"}, "[22]": {"test_system": "CHO", "assay": "Reduction of human PS1 delta exon9 mutant-induced amyloid beta40 level in CHO cells overexpressing human APP751 at 0.5 nM after 24 hrs by liquid phase electrochemiluminescence assay relative to control", "format": "cell-based", "set-up": "scale not given: the % may be the effect or the level left"}, "[23]": {"target": "Presenilin-1 (Homo sapiens) (UniProt P49768)", "assay": "Reduction of human wild type PS1-induced amyloid beta-40 level in CHO cells overexpressing human APP751 at 0.2 nM after 24 hrs by liquid phase electrochemiluminescence assay relative to control", "format": "cell-based", "set-up": "scale not given: the % may be the effect or the level left"}, "[24]": {"test_system": "Mus musculus", "assay": "Reduction of amyloid beta42 level in Swedish APP and human PS1-L166P APPPS1 transgenic mouse brain at 10 mg/kg, po after 3 hrs by ELISA relative to control", "format": "functional", "set-up": "scale not given: the % may be the effect or the level left", "procedure,_shortened": "as §1"}, "[25]": {"test_system": "Presenilin-1 (Homo sapiens), P49768 [L166P]", "assay": "Reduction of human PS1 L166P mutant-induced amyloid beta42 level in CHO cells overexpressing human APP751 at 0.5 nM after 24 hrs by liquid phase electrochemiluminescence assay relative to control", "format": "cell-based", "set-up": "scale not given: the % may be the effect or the level left", "procedure,_shortened": "as §2"}, "[26]": {"test_system": "Mus musculus", "assay": "Reduction of amyloid beta-42 level in Swedish APP and human PS1-L166P APPPS1 transgenic mouse brain at 10 mg/kg, po after 3 hrs by ELISA", "format": "functional", "procedure,_shortened": "as §1"}, "[27]": {"test_system": "CHO", "assay": "Reduction of human PS1 delta exon9 mutant-induced amyloid beta-40 level in CHO cells overexpressing human APP751 at 0.1 nM after 24 hrs by liquid phase electrochemiluminescence assay relative to control", "format": "cell-based", "set-up": "scale not given: the % may be the effect or the level left", "procedure,_shortened": "as §2"}, "[28]": {"test_system": "Mus musculus", "assay": "Reduction of amyloid beta-40 level in Swedish APP and human PS1-L166P APPPS1 transgenic mouse brain at 10 mg/kg, po after 3 hrs by ELISA", "format": "functional", "procedure,_shortened": "as §1"}}, "data": [{"smiles": "C[C@H](NC(=O)[C@@H](O)c1cc(F)cc(F)c1)C(=O)N[C@@H]1C(=O)N(C)c2ccccc2-c2ccccc21", "values": [{"measurement": "Activity", "setting": "[1]", "value": 64.2, "unit": "%"}, {"measurement": "Activity", "setting": "[2]", "value": 89, "unit": "%"}, {"measurement": "Activity", "setting": "[3]", "value": 85, "unit": "%"}, {"measurement": "EC50", "setting": "[4]", "value": 0.352, "unit": "nM"}, {"measurement": "Activity", "setting": "[5]", "value": 57.7, "unit": "%"}, {"measurement": "Activity", "setting": "[6]", "value": 94.4, "unit": "%"}, {"measurement": "Activity", "setting": "[7]", "value": 72, "unit": "%"}, {"measurement": "Activity", "setting": "[8]", "value": 5.6, "unit": "%"}, {"measurement": "Activity", "setting": "[9]", "value": 66.6, "unit": "%"}, {"measurement": "Activity", "setting": "[10]", "value": 1.23, "unit": "pmol/g"}, {"measurement": "Activity", "setting": "[11]", "value": 81.2, "unit": "%"}, {"measurement": "Activity", "setting": "[12]", "value": 11.7, "unit": "%"}, {"measurement": "Activity", "setting": "[13]", "value": 0.21, "unit": "pmol/g"}, {"measurement": "Activity", "setting": "[14]", "value": 26.5, "unit": "%"}, {"measurement": "Activity", "setting": "[15]", "value": 18.8, "unit": "%"}, {"measurement": "Activity", "setting": "[16]", "value": 72.9, "unit": "%"}, {"measurement": "Activity", "setting": "[17]", "value": 85.2, "unit": "%"}, {"measurement": "EC50", "setting": "[18]", "value": 0.358, "unit": "nM"}, {"measurement": "Activity", "setting": "[19]", "value": 4.75, "unit": "%"}, {"measurement": "Activity", "setting": "[20]", "value": 36.2, "unit": "%"}, {"measurement": "Activity", "setting": "[21]", "value": 71, "unit": "%"}, {"measurement": "Activity", "setting": "[22]", "value": 26.7, "unit": "%"}, {"measurement": "Activity", "setting": "[23]", "value": 15.8, "unit": "%"}, {"measurement": "Activity", "setting": "[24]", "value": 17.1, "unit": "%"}, {"measurement": "Activity", "setting": "[25]", "value": 28.7, "unit": "%"}, {"measurement": "Activity", "setting": "[26]", "value": 2.9, "unit": "pmol/g"}, {"measurement": "Activity", "setting": "[27]", "value": 92.6, "unit": "%"}, {"measurement": "Activity", "setting": "[28]", "value": 0.42, "unit": "pmol/g"}]}]}
